# ChEMBL document CHEMBL1133681, “Synthesis and opioid receptor affinity of a series of 2, 4-diaryl-substituted 3,7-diazabicylononanones” (J Med Chem, 2000)
# “And” between values parts separate entries of the source, which are not always exact repeats. Identical values can stand only once.
# Tests used:
# [1] = target: Delta-type opioid receptor (Rattus norvegicus) (UniProt P33533); assay: Inhibition against [3H]D-Ala-deltorphin opioid receptor delta 2 in rat brain membranes at 1 umol/L.; assay type: cell membranes
# Sequence of Delta-type opioid receptor (Rattus norvegicus) (P33533 whole entry): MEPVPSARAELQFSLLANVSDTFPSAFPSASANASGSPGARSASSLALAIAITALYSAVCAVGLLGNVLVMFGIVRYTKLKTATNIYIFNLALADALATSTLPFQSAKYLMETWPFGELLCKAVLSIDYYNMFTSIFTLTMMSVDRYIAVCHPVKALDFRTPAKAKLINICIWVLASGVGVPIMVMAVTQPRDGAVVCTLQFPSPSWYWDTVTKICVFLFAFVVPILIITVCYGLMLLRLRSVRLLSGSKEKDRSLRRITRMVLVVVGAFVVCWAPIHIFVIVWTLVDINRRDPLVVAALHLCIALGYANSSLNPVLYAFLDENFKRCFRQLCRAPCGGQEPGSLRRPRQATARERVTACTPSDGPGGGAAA
# In short: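 Rat brain membranes (without cerebellum, pons, medulla oblongata); 1 nM [3H]-D-Ala-deltorphine; no preincubation; 50 mM Tris-HCl pH 7.4 with BSA and 4.5 mM MgCl2; 37 °C 90 min; nonspecific binding with 10^-5 M naloxone; triplicate, GF/B filtration, scintillation counting.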
# [2] = target: Mu-type opioid receptor (Rattus norvegicus) (UniProt P33535); assay: Inhibition against [3H]naloxone opioid receptor mu 1 in rat brain membranes at 1 umol/L.; assay type: cell membranes
# Sequence of Mu-type opioid receptor (Rattus norvegicus) (P33535 whole entry): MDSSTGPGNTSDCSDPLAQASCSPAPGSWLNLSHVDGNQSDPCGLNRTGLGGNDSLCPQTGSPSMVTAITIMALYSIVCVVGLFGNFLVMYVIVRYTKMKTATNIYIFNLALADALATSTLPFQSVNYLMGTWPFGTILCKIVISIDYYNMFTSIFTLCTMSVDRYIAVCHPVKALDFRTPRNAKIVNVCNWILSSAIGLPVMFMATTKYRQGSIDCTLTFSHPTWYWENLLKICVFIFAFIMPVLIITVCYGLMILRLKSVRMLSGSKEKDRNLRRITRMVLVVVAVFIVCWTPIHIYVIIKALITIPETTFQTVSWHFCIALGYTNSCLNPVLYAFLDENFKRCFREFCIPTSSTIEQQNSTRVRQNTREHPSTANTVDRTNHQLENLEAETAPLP
# In short: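 Rat brain membranes (without cerebellum); 1 nM [3H]naloxone; preincubation 37 °C 40 min; incubation 50 mM Tris-HCl pH 7.4, 25 °C 30 min; nonspecific binding with 10^-5 M naloxone; triplicate, GF/B filtration, three ice-cold washes, scintillation counting.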
# [3] = target: Kappa-type opioid receptor (Rattus norvegicus) (UniProt P34975); assay: Inhibition against [3H]-CI 977 rat Opioid receptor kappa 1 at 10 umol/L
# Sequence of Kappa-type opioid receptor (Rattus norvegicus) (P34975 whole entry, looked up): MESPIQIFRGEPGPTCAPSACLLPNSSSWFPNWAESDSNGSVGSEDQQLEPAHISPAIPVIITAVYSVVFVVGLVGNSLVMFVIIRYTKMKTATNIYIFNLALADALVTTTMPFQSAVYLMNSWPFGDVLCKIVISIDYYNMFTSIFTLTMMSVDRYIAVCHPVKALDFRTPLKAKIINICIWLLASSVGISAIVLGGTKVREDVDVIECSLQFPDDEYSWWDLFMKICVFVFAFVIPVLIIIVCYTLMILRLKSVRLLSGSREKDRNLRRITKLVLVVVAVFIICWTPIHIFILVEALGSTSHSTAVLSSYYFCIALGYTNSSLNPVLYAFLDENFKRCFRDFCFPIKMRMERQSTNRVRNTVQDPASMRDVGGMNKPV
# [4] = target: T1, Kappa-type opioid receptor (Homo sapiens, UniProt P41145); assay: (§1) Inhibition against [3H]diprenorphine human Opioid receptor kappa 1 at 10 umol/L
# T1 sequence (P41145 whole entry): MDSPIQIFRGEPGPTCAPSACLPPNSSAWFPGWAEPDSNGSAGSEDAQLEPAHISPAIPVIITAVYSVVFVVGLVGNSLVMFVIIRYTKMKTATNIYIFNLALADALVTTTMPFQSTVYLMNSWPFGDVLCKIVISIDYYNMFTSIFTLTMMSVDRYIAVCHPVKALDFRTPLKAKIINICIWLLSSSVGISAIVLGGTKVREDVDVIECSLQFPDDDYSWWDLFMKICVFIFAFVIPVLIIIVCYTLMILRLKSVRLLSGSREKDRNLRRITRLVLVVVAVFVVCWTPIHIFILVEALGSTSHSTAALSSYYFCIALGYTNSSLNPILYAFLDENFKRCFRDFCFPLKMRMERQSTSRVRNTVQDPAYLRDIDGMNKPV
# [5] = target: T1, Kappa-type opioid receptor; assay: Inhibition against [3H]diprenorphine human Opioid receptor kappa 1
# [6] = Acid dissociation constant was measured in experiment 3; assay type: ADME; details: read-out: pKa3
# [7] = Acid dissociation constant was measured in experiment 4; assay type: ADME; details: read-out: pKa4
# [8] = Acid dissociation constant was measured in experiment 2; assay type: ADME; details: read-out: pKa2
# [9] = target: Delta-type opioid receptor (Rattus norvegicus) (UniProt P33533); assay: Inhibition against [3H]DPDPE Opioid receptor delta 1 in rat brain membranes at 1 umol/L; assay type: cell membranes
# In short: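 Rat brain membranes (without cerebellum, pons, medulla oblongata); 0.25 nM [3H]Cl-DPDPE; preincubation 25 °C 30 min; 50 mM Tris-HCl pH 7.4 with BSA, 45 μM PMSF, 4.5 mM MgCl2; 25 °C 240 min; nonspecific binding with 10^-3 M naloxone; triplicate, filtration, scintillation counting.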
# [10] = Acid dissociation constant was measured in experiment 1; assay type: ADME; details: read-out: pKa1
# [11] = target: T1, Kappa-type opioid receptor; assay: Inhibition against [3H]diprenorphine human Opioid receptor kappa 1 […] at 10 umol/L; assay type: cell membranes
# [12] = target: T1, Kappa-type opioid receptor; assay: Inhibition against [3H]diprenorphine human Opioid receptor kappa 1 at 10 uM/L
# [13] = target: Kappa-type opioid receptor (Mus musculus) (UniProt P33534); assay: Antinociceptive activity evaluated against Opioid receptor kappa 1 in mice by writhing test (administered intravenously)
# Sequence of Kappa-type opioid receptor (Mus musculus) (P33534 whole entry): as the sequence (P34975 whole entry, looked up) above, with E11D, A17S, P51S, V308A counted along it
# In short: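 Male NMRI mice (31-37 g); writhing induced by ip 0.35 mL of 0.02% phenylquinone; writhes counted 5–20 min after phenylquinone; food and water withdrawn during test; compound given iv; ED50 derived.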
# [14] = target: Kappa-type opioid receptor (Mus musculus) (UniProt P33534); assay: Antinociceptive activity evaluated against Opioid receptor kappa 1 in mice by tail-flick assay (administered intravenously)
# In short: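 Male NMRI mice (23-26 g), group-housed, ~22 °C, 12-h light-dark cycle; food and water withdrawn during testing; compound given iv; tail-flick response; ED50 derived.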
# [15] = target: T1, Kappa-type opioid receptor; assay: as §1; remark: listed apart in the source
SMILES,inhibition [1],inhibition [2],inhibition [4],further results
CCOC(=O)C12CN(C)CC(C(=O)OCC)(C1=O)C(c1cccc([N+](=O)[O-])c1)N(C)C2c1cccc([N+](=O)[O-])c1 (stereo unspecified),6.1%,2.3%,–,inhibition [3]: 5.9%
COC(=O)C12CN(C)CC(C(=O)OC)(C1=O)C(c1ccccc1Cl)N(C)C2c1ccccc1Cl (stereo unspecified),1.9%,2.7%,65.4%,–
CCOC(=O)C12CN(C)CC(C(=O)OCC)(C1=O)C(c1cccc(O)c1)N(C)C2c1cccc(O)c1 (stereo unspecified),6.9%,10.5%,92.7%,–
COC(=O)C12CN(C)CC(C(=O)OC)(C1=O)C(c1ccc(Cl)cc1)N(C)C2c1ccc(Cl)cc1 (stereo unspecified),-2.1%,2.2%,63%,–
COC(=O)C12CN(C)CC(C(=O)OC)(C1=O)C(c1cccc(OC)c1)N(C)C2c1cccc(OC)c1 (stereo unspecified),-1.6%,–,52.2%,–
CCOC(=O)C12CN(C)CC(C(=O)OCC)(C1=O)C(c1ccc(Cl)cc1)N(C)C2c1ccc(Cl)cc1 (stereo unspecified),1.8%,-5%,–,Ki [5]: 1.98 µM
COC(=O)C12CN(C)CC(C(=O)OC)(C1=O)C(c1ccnc3ccccc13)N(C)C2c1ccnc2ccccc12 (stereo unspecified),1.2%,-7.1%,25.8%,–
COC(=O)C12C[N+](C)(C)CC(C(=O)OC)(C1=O)C(c1ccccn1)N(C)C2c1ccccn1 (stereo unspecified),3.3%,29.2%,–,inhibition [3]: 96.4%
COC(=O)C12CN(C)CC(C(=O)OC)(C1=O)C(c1cccc(C#N)c1)N(C)C2c1cccc(C#N)c1 (stereo unspecified),5%,9.3%,35.5%,–
COC(=O)C12CN(C)CC(C(=O)OC)(C1=O)C(c1cccc(O)c1)N(C)C2c1cccc(O)c1 (stereo unspecified),–,35.6%,–,pKa [6]: 9.12; pKa [7]: 9.21; pKa [8]: 7.97; inhibition [9]: 27%; pKa [10]: 10.3
COC(=O)C12CN(C)CC(C(=O)OC)(C1=O)C(c1ccc(C#N)cc1)N(C)C2c1ccc(C#N)cc1 (stereo unspecified),3.2%,5.6%,17.2%,–
COC(=O)C12CN(C)CC(C(=O)OC)(C1=O)C(c1cccc(Cl)c1)N(C)C2c1cccc(Cl)c1 (stereo unspecified),–,8.8%,–,pKa [8]: 9.51; inhibition [11]: 42.3%; inhibition [9]: -0.8%; pKa [10]: 10.6
COC(=O)C12CN(C)CC(C(=O)OC)(C1=O)C(c1cccc(F)c1)N(C)C2c1cccc(F)c1 (stereo unspecified),3.2%,5%,–,pKa [8]: 10.7; Ki [5]: 0.026 µM; pKa [10]: 13.1
COC(=O)C12CN(C)CC(C(=O)OC)(C1=O)C(c1cccc(C)c1)N(C)C2c1cccc(C)c1 (stereo unspecified),–,-5.9%,–,inhibition [9]: 3.4%
COC(=O)C12CN(C)CC(C(=O)OC)(C1=O)C(c1ccc3ccccc3n1)N(C)C2c1ccc2ccccc2n1 (stereo unspecified),11.8%,36.6%,–,Ki [5]: 0.19 µM
COC(=O)C12CN(C)CC(C(=O)OC)(C1=O)C(c1ccccc1F)N(C)C2c1ccccc1F (stereo unspecified),1.5%,-9.2%,47.7%,–
COC(=O)C12CN(C)CC(C(=O)OC)(C1=O)C(c1ccc([N+](=O)[O-])cc1)N(C)C2c1ccc([N+](=O)[O-])cc1 (trans isomer),-4%,4.8%,–,inhibition [3]: 27.8%
COC(=O)C12CN(C)CC(C(=O)OC)(C1=O)C(c1ccc3ccccc3c1)N(C)C2c1ccc2ccccc2c1 (stereo unspecified),-2.1%,–,18.6%,–
COC(=O)C12CN(C)CC(C(=O)OC)(C1=O)C(c1ccccn1)N(C)C2c1ccccn1 (stereo unspecified),-5.9% and -6.6%,32.4% and 20% and 37.6%,65% and 62.6%,pKa [6]: 3.47; pKa [7]: 2.03; inhibition [12]: 61.7%; ED50 [13]: 1.05 mg/kg; ED50 [14]: 6.7 mg/kg; inhibition [9]: 5%
COC(=O)C12CN(C)CC(C(=O)OC)(C1=O)C(c1ccc(Cl)c(Cl)c1)N(C)C2c1ccc(Cl)c(Cl)c1 (stereo unspecified),-5.3%,6.1%,38.9%,–
COC(=O)C12CN(C)CC(C(=O)OC)(C1=O)C(c1ccccc1[N+](=O)[O-])N(C)C2c1ccccc1[N+](=O)[O-] (stereo unspecified),-1.1%,2.9%,3.4%,–
COC(=O)C12CN(C)CC(C(=O)OC)(C1=O)C(c1ccc(OC)cc1)N(C)C2c1ccc(OC)cc1 (stereo unspecified),3%,26.5%,–,pKa [8]: 5.51; Ki [15]: 0.018 µM; pKa [10]: 9.05
COC(=O)C12CN(C)CC(C(=O)OC)(C1=O)C(c1cccc3ccccc13)N(C)C2c1cccc2ccccc12 (stereo unspecified),1.8%,–,7.8%,–
CN1CC2(C(=O)O)C(=O)C(C(=O)O)(C1)C(c1ccccc1)N(C)C2c1ccccc1 (stereo unspecified),-1.6%,14.5%,–,Ki [15]: 0.21 µM; inhibition [9]: -0.3%
COC(=O)C12CN(C)CC(C(=O)OC)(C1=O)C(c1ccncc1)N(C)C2c1ccncc1 (stereo unspecified),-9%,3.1%,12.5%,–
COC(=O)C12CN(C)CC(C(=O)OC)(C1=O)C(c1ccc(O)cc1)N(C)C2c1ccc(O)cc1 (stereo unspecified),7.3%,14.2%,8.4%,–
COC(=O)C12CN(C)CC(C(=O)OC)(C1=O)C(c1cccc([N+](=O)[O-])c1)N(C)C2c1cccc([N+](=O)[O-])c1 (stereo unspecified),-7.9%,–,10%,inhibition [9]: 14%
COC(=O)C12CN(C)CC(C(=O)OC)(C1=O)C(c1cccnc1)N(C)C2c1cccnc1 (stereo unspecified),1.1%,30.7%,54.8%,–
COC(=O)C12CN(C)CC(C(=O)OC)(C1=O)C(c1ccc([N+](=O)[O-])cc1)N(C)C2c1ccc([N+](=O)[O-])cc1 (stereo in doubt),-3.1%,4.6%,–,–
COC(=O)C12CN(C)CC(C(=O)OC)(C1=O)C(c1ccc(F)cc1)N(C)C2c1ccc(F)cc1 (stereo unspecified),0.4%,10.1%,–,Ki [15]: 0.14 µM
